Data: ChEMBL document CHEMBL4308878, “Discovery of covalent enzyme inhibitors using virtual docking of covalent fragments” (Bioorg Med Chem Lett, 2019)
Active and inactive are the calls of the source. The calls are words filed in the database; no cut-off is given here.

How the values were obtained:
[1] = biological target: T1, Cathepsin B (Homo sapiens, UniProt P07858); assay: Inhibition of cathepsin B (unknown origin) using Z-Arg-Arg-AMC as substrate after 5 mins by fluorimetric method
[2] = biological target: T1, Cathepsin B; assay: Inhibition of cathepsin B (unknown origin) assessed as ratio of Kinact to Ki using Z-Arg-Arg-AMC as substrate after 5 mins by fluorimetric method
[3] = biological target: T2, Procathepsin L (Homo sapiens, UniProt P07711); assay: Inhibition of cathepsin L (unknown origin) using Z-Phe-Arg-AMC as substrate after 5 mins by fluorimetric method
[4] = biological target: T2, Procathepsin L; assay: Inhibition of cathepsin L (unknown origin) assessed as ratio of Kinact to Ki using Z-Phe-Arg-AMC as substrate after 5 mins by fluorimetric method
Target sequence in this assay (P07711 114-333 limits assumed): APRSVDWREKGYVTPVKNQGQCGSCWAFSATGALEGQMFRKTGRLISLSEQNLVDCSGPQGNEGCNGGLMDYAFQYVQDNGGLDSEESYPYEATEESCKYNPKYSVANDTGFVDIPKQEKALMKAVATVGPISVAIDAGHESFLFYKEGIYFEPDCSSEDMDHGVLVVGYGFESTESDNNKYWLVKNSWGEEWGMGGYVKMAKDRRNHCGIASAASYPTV

[5] = biological target: T2, Procathepsin L; assay: Inhibition of human liver cathepsin L assessed as ratio of Kinact to Ki using Z-FR-AMC as substrate measured at 1 min interval for 20 mins followed by every 15 mins for 2 hrs by fluorescence assay
Target sequence in this assay (P07711 114-333 limits assumed): as above

[6] = biological target: T2, Procathepsin L; assay: Competitive inhibition of human liver cathepsin L using Z-FR-AMC as substrate measured at 1 min interval for 20 mins followed by every 15 mins for 2 hrs by fluorescence assay
[7] = biological target: T1, Cathepsin B; assay: Inhibition of human liver cathepsin B using Z-Arg-Arg-AMC as substrate measured at 1 min interval for 20 mins followed by every 15 mins for 2 hrs by fluorescence assay
[8] = biological target: T1, Cathepsin B; assay: Inhibition of human liver cathepsin B using Z-Arg-Arg-AMC as substrate preincubated for 60 mins followed by substrate addition and measured at 1 min interval for 20 mins consecutively at every 15 mins for 2 hrs by fluorescence assay
[9] = biological target: T3, Calpain-1 catalytic subunit (Homo sapiens) (UniProt P07384); assay: Inhibition of human calpain1 using Suc-Leu-Tyr-AMC as substrate measured at 1 min interval for 20 mins followed by every 15 mins for 2 hrs by fluorescence assay
T3 sequence (whole entry): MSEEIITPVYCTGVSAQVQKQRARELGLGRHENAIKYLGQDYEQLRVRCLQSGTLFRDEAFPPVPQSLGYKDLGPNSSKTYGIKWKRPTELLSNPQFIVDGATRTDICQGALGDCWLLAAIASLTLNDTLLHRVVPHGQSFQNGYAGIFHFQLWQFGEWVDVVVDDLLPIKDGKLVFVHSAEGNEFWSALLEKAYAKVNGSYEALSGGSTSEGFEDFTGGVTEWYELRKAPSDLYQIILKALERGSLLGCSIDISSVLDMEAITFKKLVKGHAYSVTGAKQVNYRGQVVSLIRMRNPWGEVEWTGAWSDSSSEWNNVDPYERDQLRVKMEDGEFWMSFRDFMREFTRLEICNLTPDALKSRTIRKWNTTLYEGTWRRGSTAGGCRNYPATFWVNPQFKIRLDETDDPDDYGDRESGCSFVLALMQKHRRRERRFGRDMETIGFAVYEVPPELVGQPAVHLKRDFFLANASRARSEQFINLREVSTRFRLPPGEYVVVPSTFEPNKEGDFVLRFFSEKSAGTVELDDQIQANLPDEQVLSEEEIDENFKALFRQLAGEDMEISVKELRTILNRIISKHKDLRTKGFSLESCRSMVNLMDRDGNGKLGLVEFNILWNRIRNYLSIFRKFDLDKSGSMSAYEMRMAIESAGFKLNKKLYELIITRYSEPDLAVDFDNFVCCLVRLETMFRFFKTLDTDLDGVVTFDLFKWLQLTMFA

[10] = biological target: T3, Calpain-1 catalytic subunit (Homo sapiens); assay: Inhibition of human calpain1 using Suc-Leu-Tyr-AMC as substrate preincubated for 60 mins followed by substrate addition and measured at 1 min interval for 20 mins consecutively at every 15 mins for 2 hrs by fluorescence assay
[11] = biological target: T4, Ubiquitin carboxyl-terminal hydrolase 8 (Homo sapiens) (UniProt P40818); assay: Inhibition of recombinant USP8 catalytic domain (unknown origin) using Ubiquitin-Lys-TAMRA as substrate measured at 6 mins interval for 4 hrs by fluorescence assay
T4 sequence (whole entry): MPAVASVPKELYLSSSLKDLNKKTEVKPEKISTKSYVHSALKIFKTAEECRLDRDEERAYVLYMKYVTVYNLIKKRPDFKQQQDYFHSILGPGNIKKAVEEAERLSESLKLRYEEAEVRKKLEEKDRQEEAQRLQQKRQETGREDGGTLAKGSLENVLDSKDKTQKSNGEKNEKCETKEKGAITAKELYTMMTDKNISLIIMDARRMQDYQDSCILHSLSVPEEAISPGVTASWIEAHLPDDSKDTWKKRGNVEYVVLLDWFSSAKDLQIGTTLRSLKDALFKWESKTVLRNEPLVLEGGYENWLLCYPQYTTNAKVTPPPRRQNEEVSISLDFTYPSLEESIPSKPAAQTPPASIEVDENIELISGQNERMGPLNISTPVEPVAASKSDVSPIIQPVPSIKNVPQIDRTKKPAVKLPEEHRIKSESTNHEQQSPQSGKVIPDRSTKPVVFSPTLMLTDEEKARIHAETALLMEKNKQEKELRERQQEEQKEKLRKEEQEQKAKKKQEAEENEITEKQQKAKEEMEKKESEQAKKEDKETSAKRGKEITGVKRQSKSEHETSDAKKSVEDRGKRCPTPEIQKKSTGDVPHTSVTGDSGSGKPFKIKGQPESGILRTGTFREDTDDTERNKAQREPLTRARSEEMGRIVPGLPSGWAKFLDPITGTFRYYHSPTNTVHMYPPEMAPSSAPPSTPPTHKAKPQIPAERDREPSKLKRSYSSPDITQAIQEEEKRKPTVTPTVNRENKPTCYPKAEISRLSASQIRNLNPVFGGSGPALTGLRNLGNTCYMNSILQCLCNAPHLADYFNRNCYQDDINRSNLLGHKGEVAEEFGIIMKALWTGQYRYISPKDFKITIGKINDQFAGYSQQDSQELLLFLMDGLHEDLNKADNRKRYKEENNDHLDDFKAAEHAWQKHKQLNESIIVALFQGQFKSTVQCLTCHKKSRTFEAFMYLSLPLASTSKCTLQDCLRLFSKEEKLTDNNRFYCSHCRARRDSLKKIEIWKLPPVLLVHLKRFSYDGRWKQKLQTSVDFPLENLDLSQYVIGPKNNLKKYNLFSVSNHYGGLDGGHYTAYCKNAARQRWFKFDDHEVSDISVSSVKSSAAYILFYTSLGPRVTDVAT

[12] = biological target: T4, Ubiquitin carboxyl-terminal hydrolase 8 (Homo sapiens); assay: Inhibition of recombinant USP8 catalytic domain (unknown origin) using Ubiquitin-Lys-TAMRA as substrate preincubated for 60 mins followed by substrate addition and measured at 6 mins interval for 4 hrs by fluorescence assay
[13] = biological target: T2, Procathepsin L; assay: Irreversible inhibition of human liver cathepsin L at 50 uM using Z-FR-AMC as substrate preincubated for 3 hrs followed by compound washout measured by gel filtration assay
Method in brief: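 Cathepsin L (10 nM) was preincubated with inhibitor (50 μM), then passed through a gel-filtration spin column to remove free compound. Flow-through aliquots were assayed for recovery of enzyme activity at several time points.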
Target sequence in this assay (P07711 114-333 limits assumed): as the sequence (P07711 114-333 limits assumed) above

[14] = biological target: T2, Procathepsin L; assay: Inhibition of human liver cathepsin L using Z-FR-AMC as substrate measured at 1 min interval for 20 mins followed by every 15 mins for 2 hrs by fluorescence assay

Row | Ki [1] [µM] | Kinact [1] [s⁻¹] | Ratio [2] [M⁻¹ s⁻¹] | Ki [3] [µM] | Kinact [3] [s⁻¹] | Ratio [4] [M⁻¹ s⁻¹] | Compound | further results
1 | 0.34 | 0.36 | 1.06e+06 | 0.72 | 0.28 | 389000 | O=C(N[C@H](/C=C/S(=O)(=O)c1ccccc1)CCc1ccccc1)[C@H](Cc1cc(I)c(O)c(I)c1)NC(=O)N1CCOCC1 | –
2 | – | – | – | – | – | – | CS(=O)(=O)/C=C/CNC(=O)COc1ccc(Br)cc1Br | Ratio [5]: 5 M⁻¹ s⁻¹; Ki [6]: 59 µM; Kinact [6]: 0.0003 s⁻¹; inhibition [7]: inactive; inhibition [8]: inactive; inhibition [9]: inactive; inhibition [10]: inactive; inhibition [11]: inactive; inhibition [12]: inactive; inhibition [13]: Active
3 | – | – | – | – | – | – | C[C@@H](Oc1ccc(Br)cc1Br)C(=O)NC/C=C/S(C)(=O)=O | Ki [14]: 146 µM; Kinact [14]: 0.0006 s⁻¹
4 | 11 | 0.17 | 15500 | 1 | 0.24 | 240000 | O=C(N[C@H](/C=C/S(=O)(=O)c1ccccc1)CCc1ccccc1)[C@H](Cc1ccccc1)NC(=O)N1CCOCC1 | –
